In ChEMBL document CHEMBL2062360, “Distinct biological effects of golgicide a derivatives on larval and adult mosquitoes” (2012):

Experiments:
Type in all cases: functional
Aedes aegypti [1] = assay: Insecticidal activity against Aedes aegypti second instar larvae assessed as mortality at 0.2 mM after 24 hrs by microscopic analysis relative to control
Summary of the method: (§1)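 Second instar larvae of Ae. aegypti and An. stephensi were exposed to compounds added directly to the culture media, with DMSO as the vehicle control. Larval mortality was scored 24 h later and reported as mean with SEM, with statistical testing against control.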

Anopheles stephensi [2] = assay: Insecticidal activity against Anopheles stephensi second instar larvae assessed as mortality at 0.2 mM after 24 hrs by microscopic analysis relative to control; summary of the method: as §1
[3] = Selectivity ratio of mortality against Anopheles stephensi second instar larvae to mortality against Aedes aegypti second instar larvae
Aedes aegypti [4] = assay: Insecticidal activity against Aedes aegypti assessed as ovarian follicle size at 0.7 mM administered 1 hr post human blood-meal measured after 47 hrs (reference value: 482.6+/-4.8 um)
Anopheles stephensi [5] = assay: Insecticidal activity against Anopheles stephensi second instar larvae assessed as mortality after 24 hrs by microscopic analysis relative to control; summary of the method: as §1
Aedes aegypti [6] = assay: Insecticidal activity against Aedes aegypti second instar larvae assessed as mortality after 24 hrs by microscopic analysis relative to control; summary of the method: as §1

SMILES	Activity (Aedes aegypti [1])	Activity (Anopheles stephensi [2])	Ratio [3]	Activity (Aedes aegypti [4])	LC50 (Anopheles stephensi [5])	LC50 (Aedes aegypti [6])
Fc1cc(F)c2c(c1)[C@@H]1C=CC[C@@H]1[C@H](c1cncs1)N2 (racemic)	0%	37.6%	5	330.8 um		
Fc1cc(F)c2c(c1)[C@H]1C=CC[C@H]1[C@H](c1cccnc1)N2	1.5%	0%		433.6 um		
Fc1cc(F)c2c(c1)[C@@H]1C=CC[C@@H]1[C@H](c1ccc(C(F)(F)F)cc1)N2 (racemic)	5.9%	0%		230.4 um		
N#Cc1ccc([C@@H]2Nc3c(F)cc(F)cc3[C@@H]3C=CC[C@@H]32)cc1 (racemic)	0%	0%		309.5 um		
NCc1ccc([C@@H]2Nc3c(F)cc(F)cc3[C@@H]3C=CC[C@@H]32)cc1 (racemic)	91.7%	81.7%		301.5 um	100 µM	200 µM
CC(=O)NCc1ccc([C@@H]2Nc3c(F)cc(F)cc3[C@@H]3C=CC[C@@H]32)cc1 (racemic)	0%	0%		375.4 um		
Fc1ccc2c(c1)[C@@H]1C=CC[C@@H]1[C@H](c1cccnc1)N2 (racemic)	0%	0%		343.8 um		
Fc1cccc2c1N[C@@H](c1cccnc1)[C@H]1CC=C[C@@H]21 (racemic)	91.4%	100%		312.1 um	200 µM	200 µM
Fc1cc(F)c2c(c1)[C@@H]1C=CC[C@@H]1[C@@H](c1cccnc1)N2	12.3%	57.5%	5	407.7 um		
CCCCCCCNCc1ccc([C@@H]2Nc3c(F)cc(F)cc3[C@@H]3C=CC[C@@H]32)cc1 (racemic)	0%	0%		243.4 um		
CN1c2c(F)cc(F)cc2[C@@H]2C=CC[C@@H]2[C@@H]1c1cccnc1 (racemic)	96.2%	100%		416.3 um	100 µM	100 µM
CC(=O)N1c2c(F)cc(F)cc2[C@@H]2C=CC[C@@H]2[C@@H]1c1cccnc1 (racemic)	1.7%	0%		442.7 um		
Fc1cc(F)c2c(c1)[C@@H]1C=CC[C@@H]1[C@H](c1ccccn1)N2 (racemic)	100%	100%		287.5 um	100 µM	100 µM
Fc1cc(F)c2c(c1)[C@@H]1C=CC[C@@H]1[C@H](c1ccc(CNCc3ccc4ccccc4c3)cc1)N2 (racemic)	0%	0%		255.9 um		
Fc1cc(F)c2c(c1)[C@H]1C=CC[C@H]1[C@@H](c1cccnc1)N2	4.7%	0%		408.2 um		
Fc1cc(C(F)(F)F)cc2c1NC(c1cccnc1)[C@H]1CC=C[C@@H]21 (mixture of isomers)	5.3%	0%		315 um		
CC(C)(C)[C@@H]1Nc2c(F)cc(F)cc2[C@@H]2C=CC[C@H]12 (racemic)	15.4%	86.4%	5	326.2 um		
Fc1cc(F)c2c(c1)[C@@H]1C=CC[C@@H]1C(c1cccnc1)N2 (mixture of isomers)				291.8 um		
Fc1cc(F)c2c(c1)[C@@H]1C=CC[C@@H]1[C@H](c1ccccc1)N2	0%	0%		235.1 um		
CN1CCC(NCc2ccc([C@@H]3Nc4c(F)cc(F)cc4[C@@H]4C=CC[C@@H]43)cc2)CC1 (racemic)	100%	100%		275.3 um	50 µM	50 µM
Fc1cc(F)c2c(c1)[C@@H]1C=CC[C@@H]1[C@H](c1ccc(CNCc3ccc(C(F)(F)F)cc3)cc1)N2 (racemic)	0%	0%		297.5 um		
Fc1cc(F)c2c(c1)[C@@H]1C=CC[C@@H]1[C@H](c1cccnc1)N2	18.1%	83.4%	5	270 um		
